S1P3 antag: S1P3 receptor antagonists, primary screen, cell-based; Sphingosine 1-phosphate receptor 3 (Homo sapiens), Q99500; CHO S1P3 NFAT-BLA reporter, FRET fluorescence, antagonist mode; inhibition, % at 4.98 µM; hit rate 0.27% among 170,000; AID 485, 2006;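 active = inhibition above the plate cutoff, the mean inhibition of test wells on that plate plus 3 SD, cut at about 28% in these data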;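 note: cells challenged with S1P at its EC80 of 0.8 µM; blue over green emission ratio from cleaved BLA substrate after 4 h stimulation; 0% = S1P-stimulated wells and 100% = unstimulated DMSO-only wells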
Target sequence (Q99500 whole entry, looked up): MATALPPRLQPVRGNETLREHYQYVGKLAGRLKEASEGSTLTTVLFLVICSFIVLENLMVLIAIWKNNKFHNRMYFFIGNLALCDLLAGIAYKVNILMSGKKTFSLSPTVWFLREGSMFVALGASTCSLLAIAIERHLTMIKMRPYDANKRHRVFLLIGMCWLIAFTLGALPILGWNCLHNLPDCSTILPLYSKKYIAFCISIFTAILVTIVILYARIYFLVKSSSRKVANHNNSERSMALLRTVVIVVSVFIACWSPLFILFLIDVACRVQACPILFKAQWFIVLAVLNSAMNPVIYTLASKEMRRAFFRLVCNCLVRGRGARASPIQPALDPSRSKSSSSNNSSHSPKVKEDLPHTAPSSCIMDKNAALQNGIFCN
Pf gametocyte: late stage P. falciparum gametocyte viability inhibitors, primary screen, ATP luminescence, HTS; P. falciparum stage V gametocytes, 24 h; inhibition, % at 10.9 µM; hit rate 0.065% among 150,000;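 active = inhibition above the mean plus 3 SD of compounds within the control limits, set per campaign, cut at about 38% in these data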;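 note: 0% = DMSO wells and 100% = medium only without gametocytes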
S1P4 antagonist: S1P4 receptor antagonists, primary screen, cell-based | Sphingosine 1-phosphate receptor 4 (Homo sapiens), O95977 | S1P4-expressing cells, antagonist mode, reporter read-out | inhibition, % at 4.98 µM | hit rate 0.26% among 220,000; in the data active = inhibition above about 29%;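 note: 0% = wells stimulated with agonist and 100% = vehicle wells without agonist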
Biofilm kill mix: clotrimazole potentiators killing C. albicans biofilm, primary screen, 4-compound mixtures. C. albicans biofilm persisters + clotrimazole, fluorescence viability; primary screen in compound mixtures of four per well. inhibition, % at 7.6 µM. hit rate 0.02% among 120,000;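 active = inhibition above 30.3% in the primary screen of four-compound pools, then above 30% when the compound was retested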;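 note: compounds exposed to preformed 24 h biofilms for 48 h; 0% = untreated biofilm control and 100% = clotrimazole plus chlorhexidine kill blank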
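System: C. albicans CAF4-2 wild-type biofilms; Medium: RPMI/MOPS medium, pH 7.0; Reagent: Clotrimazole, 50 µg/mL; Times: biofilm formation 24 h, compound exposure 48 h, 37 °C; Detection: 2-h Alamar Blue fluorescence, 535/590 nm excitation/emission; Evaluation: percent inhibition of biofilm viability.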
S1P4 ag: S1P4 receptor agonists, primary screen, cell-based; Sphingosine 1-phosphate receptor 4 (Homo sapiens), O95977; S1P4-expressing cell line, agonist reporter assay; activation, % at 4.98 µM; hit rate 0.35% among 220,000; in the data active = activation above about 11%;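 note: 0% = DMSO vehicle and 100% = reference agonist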
S1P4 antag cf: S1P4 receptor antagonists, human, confirmation, cell-based. shares compounds with S1P4 antagonist. S1P4-expressing cell line, antagonist mode, reporter read-out. inhibition, % at 4.98 µM. hit rate 71% among 520; in the data active = inhibition above about 30%
S1P1 antagonist: S1P1 receptor antagonists, human, counter-screen for S1P4 antagonist project, cell-based | shares compounds with S1P4 antagonist | cell-based S1P1 antagonist counterscreen, inhibition | inhibition, % at 4.98 µM | hit rate 37% among 520 | AID 1564, 2009; in the data active = inhibition above about 40%;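 note: receptor stimulated with S1P near its EC80; 0% = agonist stimulated wells and 100% = vehicle only wells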
An asterisk follows results filed as active; / = no result given. A selection: hits, their analogues and other compounds. The true share with any hit is near 0.77%.

SMILES	S1P3 antag	Pf gametocyte	S1P4 antagonist	Biofilm kill mix	S1P4 ag	S1P4 antag cf	S1P1 antagonist
CCCc1cnc(NCCNCC(O)COc2ccc(Cl)c(Cl)c2)nc1 (stereo not given)	9.2	-6.8	30.9*	3.6	-1.3	25.1	63.9*
CCC(C(=O)Nc1ccc(C)cc1)c1ccccc1 (stereo not given)	26.7	13.6	2.4	19.2	0.2	/	/
O=C(Nc1cccc(NC(=O)c2cccs2)c1)c1ccc([N+](=O)[O-])o1	11.9	3.0	55.6*	19.3	-1.6	65.7*	62.0*
N/C(=N/OC(=O)c1ccccc1Cl)c1ncc([N+](=O)[O-])s1	9.7	18.7	33.7*	14.3	1.1	27.7	38.3
CC(NC(=O)Nc1cccc([N+](=O)[O-])c1)(C(F)(F)F)C(F)(F)F	/	12.9	-11.5	/	0.4	/	/
COc1ccc(S(=O)(=O)N2CCOCC2)cc1NC(=O)Cn1nnc2ccccc2c1=O	-0.6	-17.9	-23.0	12.5	1.3	/	/
CCOC(=O)C(C)(C)N(Cc1ccc(C)cc1)S(=O)(=O)c1ccc(Cl)c([N+](=O)[O-])c1	-15.4	2.5	42.7*	-6.4	-1.4	80.3*	0.9
COc1ccc(-c2cc(C(=O)NCc3cccs3)no2)cc1	-3.0	-0.8	-1.1	13.4	0.4	/	/
CCc1nnc(N/N=C/c2c(C)[nH]c3ccccc23)n1N	11.4	-14.9	96.7*	15.7	-0.1	3.7	2.7
CCC(c1nnnn1CCc1ccccc1)N1CCN(C(=O)c2ccco2)CC1 (stereo not given)	-19.5	/	33.4*	/	-1.6	6.8	18.1
O=[N+]([O-])c1ccc(N=Nc2c(Cl)cc(O)cc2Cl)cc1	2.9	/	30.9*	14.7	0.6	67.3*	18.4
CCOC(=O)C(=O)N1CCC(C(=O)OCC)CC1	1.3	4.2	-2.2	11.4	1.4	/	/
O=C(Nc1nnc(SCc2ccc(F)cc2)s1)c1ccccn1	13.5	19.2	30.6*	11.7	0.0	101.2*	72.7*
CN(C)CC(CCC(CN(C)C)C(=O)c1ccccc1)C(=O)c1ccccc1 (stereo not given)	8.4	/	41.3*	17.6	-0.4	110.5*	39.3
COc1cnc(-c2ccccn2)nc1Oc1ccccc1Cl	/	5.8	-8.3	/	-1.1	/	/
Cc1ccc(CNC(=O)CSc2c3c(nc4ccc(Cl)cc24)CCCC3)o1	/	/	35.0*	/	-1.3	29.1*	6.8
CCN(CC)CCC(c1ccc2c(c1)OCO2)c1c(O)cc(OC)cc1OC (stereo not given)	/	/	/	12.7	/	/	/
CCC(CC)NC(=O)CO/N=C/c1ccccc1OC(F)F	-19.4	/	38.7*	-2.2	1.1	0.5	-5.7
Cc1ccc(-n2ncc3c(SCc4cccnc4)ncnc32)c(C)c1	14.3	-28.9	-5.7	10.4	0.1	/	/
COC(=O)c1cccnc1-n1c(=O)c2cccnc2n(Cc2cccc(C(F)(F)F)c2)c1=O	-9.4	-11.9	6.5	12.3	0.5	/	/
O=C(N/N=C/c1ccc(OC(=O)c2ccco2)cc1)c1ccc[n+]([O-])c1	/	5.2	/	/	/	/	/
COc1ccc([N+](=O)[O-])c(S(=O)(=O)c2ccccc2)n1	-9.9	-3.7	88.5*	6.0	-1.9	118.6*	79.1*
Cc1cccc(C)c1NC(=O)COC(=O)c1nonc1N	3.7	-18.0	29.3*	/	0.6	-7.2	9.5
Cc1ccc(-n2nnnc2Sc2ccc(S(=O)(=O)NCCN(C)C)cc2[N+](=O)[O-])cc1	-6.5	-11.6	48.8*	19.7	2.9	68.0*	58.6*
COc1cccc(-n2nnnc2S(C)(=O)=O)c1	/	/	42.0*	/	0.2	110.3*	17.0
SMILES	S1P3 antag	Pf gametocyte	S1P4 antagonist	Biofilm kill mix	S1P4 ag	S1P4 antag cf	S1P1 antagonist
O=C(OCn1ncc(Br)c(Br)c1=O)c1ccc(F)cc1	/	/	77.8*	/	-2.0	117.2*	47.0*
CCN(CC)C(=O)CN(C#N)c1nc(Cl)nc(N(C)C)n1	-16.5	-8.8	42.1*	30.3	-1.9	50.4*	39.0
COc1ccc(-c2cc(-c3ccccc3)c(C#N)c(S(C)=O)n2)cc1 (stereo not given)	/	-14.7	54.0*	/	-3.9	85.2*	19.3
COc1ccc(C[C@H]2CN3C(=NC[C@@H]3C(C)C)N2CCNC(=O)c2ccc(C)c(Br)c2)cc1	0.7	/	33.6*	20.0	-1.4	41.1*	33.6
O=C1Nc2ccccc2/C1=C/C(=O)c1cccs1	/	-27.9	37.9*	/	0.1	64.0*	46.8*
CCN(CC)c1ccc2c(Cl)c(Br)c(=O)oc2c1	27.8	/	53.1*	/	0.7	104.2*	74.2*
CCOC(=O)C1(CCOC)CCN(C(C)CCc2ccc(OC)cc2)CC1 (stereo not given)	-28.3	4.9	-12.3	24.3	-0.9	/	/
N#Cc1cc2c(=O)n3ccccc3nc2n(-c2ccc(Cl)cc2)c1=O	-7.9	20.6	-14.6	10.7	8.6	/	/
COc1ccccc1Cn1nnc2c(=O)[nH]c(C3CCN(C(=O)c4ccc(F)cc4)CC3)nc21	-5.1	/	-12.1	/	1.4	/	/
O=C(Nc1nnc(-c2cccs2)o1)c1cccc(Oc2ccccc2)c1	-32.5	/	32.2*	/	2.2	98.5*	94.2*
CCC(C)[C@@H](NC(=O)OC(C)(C)C)c1nnc(S(=O)(=O)Cc2cccc(C)c2)o1 (stereo not given in full)	-9.1	-7.9	76.4*	/	-4.4	108.9*	31.2
O=C(Nc1nnc(SCc2ccc(F)cc2)s1)c1cccnc1Cl	-4.1	/	-8.1	1.0	-1.1	/	/
O=c1c2ccccc2c(/C=N/NS(=O)(=O)c2ccccc2)c(O)n1-c1ccccn1	-24.4	7.4	-9.2	9.8	0.6	/	/
c1cnc(Oc2ccc(-c3nnco3)cc2)cn1	-33.4	/	36.9*	/	0.7	4.1	26.8
CCCC(=O)N(C1CC(C)C(C#N)(C#N)C1(C#N)C#N)N(C)C (stereo not given)	22.1	16.1	42.7*	20.3	1.5	107.2*	36.2
CSC1=C(C#N)C(=O)NC(c2ccc(Cl)cc2)S1 (stereo not given)	3.3	14.1	-22.9	4.2	0.6	/	/
CCOc1ccc(C(=O)C(CCC(CN(C)C)C(=O)c2ccc(OCC)cc2)CN(C)C)cc1 (stereo not given)	12.7	-3.4	42.5*	16.9	-2.7	109.6*	52.0*
Cc1cc(C)n(S(=O)(=O)c2ccc(C)c(C)c2C)n1	-13.3	-28.7	-20.7	/	0.2	/	/
CC1CCN(CCc2nc3cc(NC(=O)Nc4ccccc4)ccc3n2C)CC1	-7.0	-17.9	31.9*	/	-2.9	3.5	4.1
Cc1noc(/C=C/c2nn(C)cc2Cl)c1[N+](=O)[O-]	-0.3	23.2	34.5*	16.8	1.2	59.1*	20.7
CNC(=O)NC(=O)COC(=O)c1ccccc1OCc1ccccc1	12.0	3.8	-5.6	8.9	-0.3	/	/

From PubChem BioAssay
